The record followed here is ChEMBL document CHEMBL3526008, “Identification of amiodarone metabolites in human bile by ultraperformance liquid chromatography/quadrupole time-of-flight mass spectrometry” (Drug Metab Dispos, 2011).

Series [1] can be described thus: Drug level in human liver S9 fraction assessed as alcohol dehydrogenase-mediated compound formation treated with 50 uM amiodarone for 60 mins by UPLC-Q/TOF mass spectrometry in presence of NADPH. The series is classed as ADME, subcellular. As to conditions: s9, 1 h. In outline:
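Human liver S9 (2.0 mg/ml) in 100 mM potassium phosphate pH 7.4 at 37°C. Preincubated 10 min with or without 5 μM 4-methylpyrazole (final), then 50 μM amiodarone added. Incubated 60 min with 2.0 mM NADPH. Carboxylic acid metabolite compared by LC/MS between incubations with and without 4-MP. Duplicates.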

A short description of series [2]: Drug level in arrhythmia patient bile treated with amiodarone at 200 mg/day, po for 7 days by UPLC-Q/TOF mass spectrometry. As to conditions: human, in vivo, 168 h. Type of series: ADME, organism-based. In short, it runs like this:
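Three arrhythmia patients (66-89 y, 1 male, 2 female) with T-tube drainage after hepatobiliary surgery. Bile collected from T-tube at 1-h intervals (about 10 ml) over 24 h, stored at -20°C. Glucuronides hydrolysed with β-glucuronidase in 1 M citrate pH 5.0, 37°C, 16 h. Profiled by UPLC-Q/TOF on HSS T3 column, formic acid/acetonitrile gradient, ES+, m/z 80–1000.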

The nature of series [3]: Retention time of the compound by UPLC-Q/TOF mass spectrometry. The series is classed as physicochemical. In outline: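 UPLC on HSS T3 column (1.8 μm, 2.1 × 100 mm). Mobile phase 0.05% formic acid in water and in acetonitrile. Q/TOF detection in ES+ with leucine enkephalin lock mass.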
Series [4] is described as follows: Drug level in human liver S9 fraction assessed as compound formation treated with 50 uM amiodarone for 60 mins by UPLC-Q/TOF mass spectrometry in presence of NADPH. Type of series: ADME, subcellular. As to conditions: s9, 1 h. In short, it runs like this: (§1)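 Pooled human liver S9 at 2.0 mg/ml protein in 100 mM potassium phosphate pH 7.4, 37°C. Amiodarone 50 μM (DMSO 0.1% final). 3 min preincubation, then started with 2.0 mM NADPH. Quenched at 60 min with equal volume of ice-cold acetonitrile. Controls lacked NADPH or substrate. Duplicates. Read-out by UPLC-Q/TOF MS and UPLC-UV.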

The next series concerns Liver microsome. Kind of series: Drug level in human liver microsomes assessed as compound formation treated with 50 uM amiodarone for 60 mins by UPLC-Q/TOF mass spectrometry in presence of NADPH. Type of series: ADME. As to conditions: 1 h. In short, it runs like this:
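Pooled human liver microsomes at 1.0 mg/ml protein in 100 mM potassium phosphate pH 7.4, 37°C. Amiodarone 50 μM (DMSO 0.1% final). 3 min preincubation, then started with 2.0 mM NADPH. Stopped at 60 min with equal volume of ice-cold acetonitrile. Controls lacked NADPH or substrate. Duplicates. Analysed by UPLC-Q/TOF MS.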
(Liver microsomes are vesicles of endoplasmic reticulum, rich in cytochrome P450 enzymes.)

Series [5] is described as follows: Drug level in human liver S9 fraction assessed as compound formation treated with 50 uM amiodarone for 60 mins by LC-UV analysis in presence of NADPH. Type of series: ADME, subcellular. To be noted: s9, 1 h. In short, it runs like this: as §1

The structures appear in SMILES notation.

Turning to `CCN(CC)CCOc1c(I)cc(C(=O)c2c(CCCC(=O)O)oc3ccccc23)cc1I`, the Drug metabolism entry in series [1] and in series [2] was “metabolite_detected” in each case. In addition, the Retention_time in series [3] is 14.2 min.
`CCNCCOc1c(I)cc(C(=O)c2c(CCCC(=O)O)oc3ccccc23)cc1I`: the Drug metabolism entry in series [2] and in series [4] was “metabolite_detected” in each case. The same compound had a Retention_time in series [3] of 13.4 min.
With `CCN(CC)CCOc1c(I)cc(C(=O)c2c(CCC(C)O)oc3ccccc23)cc1I` (stereo not drawn), the Drug metabolism entry (in series [2]; in the series on Liver microsome; in series [4]) was “metabolite_detected” each time. Further, the Retention_time in series [3] was found to be 14.5 min.
Consider `CCN(CC)CCOc1c(I)cc(C(=O)c2c(CCCCO)oc3ccccc23)cc1I`, for which the Drug metabolism entry (in series [2]; with Liver microsome; in series [4]) was “metabolite_detected” throughout. This compound also gave a Retention_time in series [3] of 14.3 min.
For `CCN(CC)CCOc1ccc(C(=O)c2c(CCCC(=O)O)oc3ccccc23)cc1I`, the Drug metabolism result in series [2] and in series [4] was “metabolite_detected” throughout. This compound registered a Retention_time in series [3] of 13.3 min.
On to `CCCCc1oc2ccccc2c1C(=O)c1cc(I)c(OCCO)c(I)c1`, for which the Drug metabolism result (in series [2]; in the series with Liver microsome; in series [4]) was “metabolite_detected” each time. The Retention_time in series [3] is 21.5 min.
Take `CCCCc1oc2ccccc2c1C(=O)c1ccc(OCCNCC)c(I)c1`: the Drug metabolism result (in series [2]; in the series on Liver microsome; in series [4]) was “metabolite_detected” in each case. Moreover, the Retention_time in series [3] was 16.2 min.
Turning to `CCCCc1oc2cc(O)ccc2c1C(=O)c1cc(I)c(OCCN(CC)CC)c(I)c1`, the Drug metabolism result (in series [2]; in the series on Liver microsome; in series [4]) was “metabolite_detected” in each case. In series [3], the Retention_time was 15.5 min.
As for `CCCCc1oc2ccccc2c1C(=O)c1cc(I)c(OCCNCC)c(I)c1` [DESETHYLAMIODARONE], the Drug metabolism result (in series [5]; in series [2]; with Liver microsome; in series [4]) was “metabolite_detected” each time. In series [3], this compound registered a Retention_time of 17 min.
For `CCCCc1oc2ccccc2c1C(=O)c1cc(I)c(O)c(I)c1`, the Drug metabolism entry (in series [2]; with Liver microsome; in series [4]) was “metabolite_detected” each time. This compound came in with a Retention_time in series [3] of 16.3 min.
